From paper PMC8740777 (The FASEB Journal, 2022)
Each block holds one compound with its values, some of them ahead of it.

What was measured:
Human primary astrocytes [1] = assay: cAMP AlphaScreen assay, functional antagonism; format: cell-based; conditions: 10 µM, 18 h pretreatment
How it was run: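 Astrocytes were pretreated 18 h with 10 µM test compound, then resuspended in HBSS with 0.5 mM IBMX, 5 mM HEPES and 0.1% BSA at 5000 cells/well. Cells were stimulated with S1P plus 10 µM forskolin for 30 min at room temperature. cAMP was read by AlphaScreen after 1 h dark incubation with donor beads in lysis buffer. Data were baseline-corrected, normalized to S1P response and fitted with three-parameter curves. Mean ± SD, n = 3–4.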

Human primary astrocytes [2] = assay: Ca2+ mobilization assay, agonistic application; format: cell-based; conditions: for effect on intracellular Ca2+ mobilization as agonist: Fig. 2A, agonistic application
How it was run: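 Human primary astrocytes were plated at 10 000 cells/well in 384-well plates (day 0), switched to FreeStyle 293 expression medium on day 1 for 18 h, then loaded with FLIPR Calcium 4 dye for 1 h […]. Intracellular Ca2+ was monitored kinetically across a concentration series up to 30 µM, and logEC50 was taken from concentration-response curves.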

Human primary astrocytes [3] = assay: cAMP AlphaScreen assay, Gαi-coupled agonist mode; format: cell-based; conditions: Fig. 2D, 10 µM FSK
How it was run: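 Primary human astrocytes suspended in HBSS with 0.5 mM IBMX, 5 mM HEPES and 0.1% BSA, 5000 cells/well. Compound added with 10 µM forskolin (final), 30 min at room temperature. Lysis buffer (pH 7.4) carried biotin-cAMP/donor beads, then 1 h dark. AlphaScreen read: excitation 680 nm, emission 570 nm. Baseline-corrected, normalized to S1P, three-parameter curve fit. Mean ± SD, n = 3–5 over three experiments.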

Human primary astrocytes [4] = assay: Ca2+ mobilization assay, functional antagonism; format: cell-based; conditions: 18 h pretreatment, Fig. 2B,C
How it was run: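 Astrocytes were pretreated overnight (18 h) with 1 or 10 µM test compound, then loaded with calcium dye for 1 h without compound before S1P stimulation, with Ca2+ mobilization recorded. Inhibition was assessed against 10 µM S1P. Mean ± SD, n = 4, pooled from three independent experiments.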

S1P3 = S1P3 (Homo sapiens, UniProt Q99500); assay: S1PR internalization assay, short-term; format: cell-based; conditions: 1 µM, 1 h, FCM, normalized to vehicle
S1P3, sequence (Q99500 whole entry): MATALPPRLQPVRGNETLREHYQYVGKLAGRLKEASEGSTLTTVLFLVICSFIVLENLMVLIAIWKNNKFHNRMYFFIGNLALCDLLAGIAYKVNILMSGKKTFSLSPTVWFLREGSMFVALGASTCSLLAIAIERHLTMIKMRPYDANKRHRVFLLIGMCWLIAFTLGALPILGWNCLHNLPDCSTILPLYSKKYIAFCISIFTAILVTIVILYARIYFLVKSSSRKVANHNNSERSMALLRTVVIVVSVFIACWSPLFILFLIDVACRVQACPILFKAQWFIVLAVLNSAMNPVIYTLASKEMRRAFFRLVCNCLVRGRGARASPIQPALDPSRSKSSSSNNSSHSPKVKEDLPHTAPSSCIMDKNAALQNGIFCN
How it was run: (§1)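 C6 glioblastoma cells stably expressing an HA-tagged human S1P receptor subtype, grown in high-glucose DMEM with 10% FBS and penicillin–streptomycin. Test compound or S1P (1 µM) applied for 1 h. Surface receptor stained with anti-HA (clone 3F10), then PE anti-rat IgG, and read by flow cytometry. Vector-transfected C6 cells served as negative control. Levels normalized to vehicle; n = 4 from two independent experiments.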

[5] = biological target: S1P1‐EGFP fusion construct (Homo sapiens, UniProt P21453); assay: S1P1-EGFP internalization imaging in human primary astrocytes; format: cell-based; conditions: 1 µM, 1 h
S1P1‐EGFP fusion construct, sequence (P21453 whole entry, the tested form may be a part): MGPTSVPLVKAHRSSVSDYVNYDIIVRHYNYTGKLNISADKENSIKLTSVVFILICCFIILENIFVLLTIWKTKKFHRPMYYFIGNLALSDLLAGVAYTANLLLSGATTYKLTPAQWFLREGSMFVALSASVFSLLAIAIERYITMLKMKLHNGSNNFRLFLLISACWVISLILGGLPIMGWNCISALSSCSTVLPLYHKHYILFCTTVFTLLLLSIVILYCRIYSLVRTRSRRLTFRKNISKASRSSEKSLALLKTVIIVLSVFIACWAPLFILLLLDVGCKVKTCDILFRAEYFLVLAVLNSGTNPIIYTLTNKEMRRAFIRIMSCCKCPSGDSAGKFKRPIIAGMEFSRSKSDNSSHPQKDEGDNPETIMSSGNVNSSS

MS fatigue = conditions: OPTIMUM Phase 3 study; cited from earlier work
[6] = tested on: cuprizone‐induced demyelination; assay: cuprizone-induced demyelination, preventative paradigm; format: in vivo, C57BL/6J mice; conditions: 30 mg/kg b.i.d. oral during 5 weeks 0.2% cuprizone
How it was run: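 Male C57BL/6J mice (8 weeks old) received 0.2% cuprizone diet for 5 weeks with concurrent oral test compound, 30 mg/kg suspension in 0.25% methylcellulose/0.05% polysorbate 80, twice daily 8 h apart. Brains were perfusion-fixed in 10% NBF and cryoprotected, then cut into 30 µm coronal sections. Sections were stained with Black Gold II and immunostained for Olig2 and Iba1. Signal was quantified in a constant ROI in the midline corpus callosum or cingulum.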

S1P5 = S1P5 (Homo sapiens, UniProt Q9H228); assay: S1PR internalization assay, short-term; format: cell-based; conditions: 1 µM, 1 h, FCM, normalized to vehicle
S1P5, sequence (Q9H228 whole entry): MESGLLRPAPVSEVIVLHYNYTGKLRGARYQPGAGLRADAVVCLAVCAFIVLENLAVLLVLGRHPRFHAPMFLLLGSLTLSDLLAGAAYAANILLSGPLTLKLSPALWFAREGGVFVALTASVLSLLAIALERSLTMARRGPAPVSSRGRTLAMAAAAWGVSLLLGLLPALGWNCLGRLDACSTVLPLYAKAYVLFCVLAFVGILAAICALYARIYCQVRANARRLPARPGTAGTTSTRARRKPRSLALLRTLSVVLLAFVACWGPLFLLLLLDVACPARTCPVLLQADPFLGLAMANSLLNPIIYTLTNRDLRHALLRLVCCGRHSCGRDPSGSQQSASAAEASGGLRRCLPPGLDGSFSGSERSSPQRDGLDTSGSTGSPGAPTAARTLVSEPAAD
How it was run: as §1

S1P2 = S1P2 (Homo sapiens, UniProt O95136); assay: S1PR internalization assay, short-term; format: cell-based; conditions: 1 µM, 1 h, FCM, normalized to vehicle
S1P2, sequence (O95136 whole entry): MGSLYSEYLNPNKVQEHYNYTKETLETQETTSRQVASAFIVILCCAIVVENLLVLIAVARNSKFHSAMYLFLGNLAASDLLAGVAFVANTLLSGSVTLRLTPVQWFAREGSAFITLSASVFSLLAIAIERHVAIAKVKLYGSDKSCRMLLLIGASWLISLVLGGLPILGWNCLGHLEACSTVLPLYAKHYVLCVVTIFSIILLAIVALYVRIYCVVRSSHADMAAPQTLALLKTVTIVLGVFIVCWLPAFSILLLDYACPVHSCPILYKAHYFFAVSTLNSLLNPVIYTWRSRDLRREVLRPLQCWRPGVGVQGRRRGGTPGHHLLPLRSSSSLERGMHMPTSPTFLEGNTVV
How it was run: as §1

S1P1 [7] = biological target: T1, S1P1 (Homo sapiens, UniProt P21453); assay: S1P1 internalization, wash-out experiment in S1P1-C6 cells; format: cell-based; conditions: 1 µM for 4 h, 18 h compound-free medium, FCM
T1 sequence (P21453 whole entry): as the sequence (P21453 whole entry, the tested form may be a part) above

Human primary astrocytes [8] = assay: Single-cell RNA-seq of cytokine-stimulated astrocytes; format: cell-based; conditions: 1 µM; for number of DEGs, cytokines + ponesimod vs cytokines: total
How it was run: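 Primary human astrocytes (500 000 cells per 6 cm dish) received a cytokine mix (TNF-α, IFN-γ, IL-17, IL-1β, IL-6; 25 ng/ml each) ± 1 µM test compound for 24 or 48 h. 10x Chromium 3′ v3 capture targeted 10 000 cells, with NovaSeq sequencing and GRCh38 alignment. Data were normalized by regularized negative binomial regression and SNN-clustered. MAST DEGs: FDR p < .05, log2FC > 1.1. A fibroblast/pericyte cluster was excluded.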

S1P1 [9] = conditions: cited from earlier work
[10] = tested on: cuprizone‐induced demyelination; assay: cuprizone model, therapeutic paradigm; format: in vivo, C57BL/6J mice; conditions: 30 mg/kg
S1P4 = biological target: T2, S1P4 (Homo sapiens, UniProt O95977); assay: S1PR internalization assay, short-term; format: cell-based; conditions: 1 µM, 1 h, FCM, normalized to vehicle
T2 sequence (O95977 1-384): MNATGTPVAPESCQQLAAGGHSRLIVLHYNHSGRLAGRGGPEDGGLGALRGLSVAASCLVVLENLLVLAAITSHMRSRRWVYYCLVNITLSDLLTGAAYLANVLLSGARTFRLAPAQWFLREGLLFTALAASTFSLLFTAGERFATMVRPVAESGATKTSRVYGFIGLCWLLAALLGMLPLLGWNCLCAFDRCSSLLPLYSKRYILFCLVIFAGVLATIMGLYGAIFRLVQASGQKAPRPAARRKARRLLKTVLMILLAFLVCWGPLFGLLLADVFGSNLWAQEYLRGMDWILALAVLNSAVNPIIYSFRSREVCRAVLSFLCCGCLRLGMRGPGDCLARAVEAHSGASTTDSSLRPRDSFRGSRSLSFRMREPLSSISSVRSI
How it was run: as §1

S1P1 [11] = biological target: T1, S1P1; assay: S1PR internalization assay, short-term; format: cell-based; conditions: 1 µM, 1 h, FCM, normalized to vehicle
How it was run: as §1

S1P1 [12] = biological target: T1, S1P1; assay: compensated interferometric reader; format: binding
How it was run: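 Nanovesicles were made by sonicating C6 glioblastoma cells overexpressing HA-tagged human S1P1, with vector-transfected C6 cells as control. Vesicles were incubated 1 h with increasing test compound concentrations. Compensated interferometric reader signal was read against a reference of compound without vesicles. Specific binding was taken as S1P1-vesicle signal minus control-vesicle signal.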

Compound: CCCCCCCCc1ccc(CC[C@](N)(CO)COP(=O)(O)O)cc1 [Fingolimod-P, fingolimod phosphate]
effect on S1P-induced cAMP inhibition (functional antagonism) (Human primary astrocytes [1]): right shift of cAMP‐inhibitory curves | effect on intracellular Ca2+ mobilization as agonist (Human primary astrocytes [2]): none of the S1PR modulators (ponesimod, siponimod, ozanimod, or fingolimod‐P) affected intracellular Ca^2+ mobilization | effect on inhibiting cAMP production as agonists (Human primary astrocytes [3]): Neither ponesimod nor fingolimod‐P showed any effect | inhibition of S1P-induced Ca2+ mobilization (functional antagonism) (Human primary astrocytes [4]): minor

Compound: CC(C)Oc1ccc(-c2nc(-c3cccc4c3CC[C@@H]4NCCO)no2)cc1C#N [Ozanimod]
effect on intracellular Ca2+ mobilization as agonist (Human primary astrocytes [2]): none of the S1PR modulators (ponesimod, siponimod, ozanimod, or fingolimod‐P) affected intracellular Ca^2+ mobilization | inhibition of S1P-induced Ca2+ mobilization (functional antagonism) (Human primary astrocytes [4]): blocked S1P‐induced Ca^2+ mobilization in a concentration‐dependent manner

Second part, led by results:

cell surface expression of S1P3 (S1P3): remained unchanged | S1P1 internalization (S1P1-EGFP imaging) [5]: rapid S1P1 internalization | cell surface expression of S1P5 (S1P5): remained unchanged | cell surface expression of S1P2 (S1P2): remained unchanged | cell surface expression of S1P4 (S1P4): remained unchanged | Kd (S1P1 [12]): 2.09 ± 0.27 nM
Compound: CCC/N=C1\S/C(=C\c2ccc(OC[C@H](O)CO)c(Cl)c2)C(=O)N1c1ccccc1C [Ponesimod]
effect on S1P-induced cAMP inhibition (functional antagonism) (Human primary astrocytes [1]): effectively blocked S1P‐induced cAMP inhibition | Ca2+ signal at highest concentration (Human primary astrocytes [2]; 30 µM, Figure S1): induced a Ca^2+ signal only at the highest concentration | effect on intracellular Ca2+ mobilization as agonist (Human primary astrocytes [2]): none of the S1PR modulators (ponesimod, siponimod, ozanimod, or fingolimod‐P) affected intracellular Ca^2+ mobilization | MS fatigue, secondary endpoint (MS fatigue): achieved a novel secondary endpoint of reduced MS fatigue | GFAP+ astrocytes in the CC [6]: increased in the CC | GFAP+ astrocytes in the cingulum [6]: tended to decrease in the cingulum | Iba1+ microglia in the cingulum [6]: significantly decreased | demyelination in the cingulum (black gold II staining) [6]: protected mice from demyelination in the cingulum | number of Olig2+ oligodendrocytes in CC and cingulum [6]: increased | effect on inhibiting cAMP production as agonists (Human primary astrocytes [3]): Neither ponesimod nor fingolimod‐P showed any effect | cell surface expression of S1P1 after wash-out (S1P1 [7]): reduced cell surface expression of S1P1 for a sustained period of time | common DEGs: upregulated by cytokines and downregulated by ponesimod (Human primary astrocytes [8]; 24 and 48 h): 2432 DEGs | number of downregulated DEGs, cytokines + ponesimod vs cytokines (Human primary astrocytes [8]; 24 h): 4031 | number of upregulated DEGs, cytokines + ponesimod vs cytokines (Human primary astrocytes [8]; 24 h): 34 | number of DEGs, cytokines + ponesimod vs cytokines (Human primary astrocytes [8]; 24 h): 4065 DEGs | number of downregulated DEGs, cytokines + ponesimod vs cytokines (Human primary astrocytes [8]; 48 h): 822 | number of upregulated DEGs, cytokines + ponesimod vs cytokines (Human primary astrocytes [8]; 48 h): 130 | cellular distribution on UMAP, ponesimod alone (Human primary astrocytes [8]; 48 h, no cytokines): highly overlapping cellular distribution as compared to controls | number of DEGs, cytokines + ponesimod vs cytokines (Human primary astrocytes [8]; 48 h): 952 DEGs | expression of S1PR1, S1PR2 and S1PR3 (Human primary astrocytes [8]; cytokine-enhanced expression): suppressed | FOS expression (Human primary astrocytes [8]; cytokine-stimulated astrocytes): significantly inhibited FOS expression | metallothionein (MT) gene expression in Cluster 8 (Human primary astrocytes [8]; cytokine-stimulated astrocytes): significantly downregulated | proliferating astrocyte clusters (Clusters 6, 9, and 12) (Human primary astrocytes [8]; cytokine-stimulated astrocytes): blocked decreases in proliferating astrocyte clusters | cellular fractions of reactive astrocyte clusters (Human primary astrocytes [8]; cytokine-stimulated astrocytes, Clusters 3, 8, 10, 11, 15): selectively decreased the cellular fractions of Clusters 8, 10, and 15 | selectivity for S1P1 as compared to other S1PRs (S1P1 [9]): > 10 fold | remyelination after cuprizone diet cessation ([10]; prolonged treatment (3 weeks)): significantly enhanced remyelination in the cingulum | remyelination after cuprizone diet cessation ([10]; short-term treatment (1 week)): did not show any beneficial effects | inhibition of S1P-induced Ca2+ mobilization (functional antagonism) (Human primary astrocytes [4]): blocked S1P‐induced Ca^2+ mobilization in a concentration‐dependent manner | cell surface expression of S1P1 (S1P1 [11]): only reduced the cell surface expression of S1P1

EC50 (Human primary astrocytes [2]; Homo sapiens, Astrocyte, read-out: logEC50, intracellular Ca2+ response (converted)): 93.1 nM | cell surface expression of S1P1 after wash-out (S1P1 [7]): recycled to the cell surface | cell surface expression of S1P4 (S1P4): relatively less responsive
Compound: CCCCCCCCCCCCC/C=C/[C@@H](O)[C@@H](N)COP(=O)(O)O [S1P, Sphingosine 1‐phosphate]
cell surface expression of S1P3 (S1P3): significantly reduced cell surface expression | cell surface expression of S1P5 (S1P5): significantly reduced cell surface expression | cell surface expression of S1P2 (S1P2): significantly reduced cell surface expression | cell surface expression of S1P1 (S1P1 [11]): significantly reduced cell surface expression

Kd (S1P1 [12]): 0.8 ± 0.97 nM
Compound: CCc1cc(/C(C)=N/OCc2ccc(C3CCCCC3)c(C(F)(F)F)c2)ccc1CN1CC(C(=O)O)C1 [Siponimod]
effect on intracellular Ca2+ mobilization as agonist (Human primary astrocytes [2]): none of the S1PR modulators (ponesimod, siponimod, ozanimod, or fingolimod‐P) affected intracellular Ca^2+ mobilization | inhibition of S1P-induced Ca2+ mobilization (functional antagonism) (Human primary astrocytes [4]): minor
